Tests used:
[1] = folding enthalpy; higher = less favourable; fluorescence melt of hairpins on a sequencing array, two-state fit; conditions: sodium 0.088 M
Procedure, shortened: (§1)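 Folding enthalpy and melting temperature were estimated with bootstrapped two-state fits and combined across four replicates by inverse-variance weighting, with fitted temperatures raised by 9.35 °C to match UV melts. The data were Cy3 fluorescence of library hairpins, with annealed Cy3 and quencher oligos, on a sequenced MiSeq flow cell in 50 mM Na-HEPES pH 8.0, 25 mM NaCl, imaged in 2.5 °C steps up to 60 °C and normalised to pre-quench Cy3 and control constructs.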

[2] = melting temperature; fluorescence melt of hairpins on a sequencing array, two-state fit, raised by 9.35 °C to match UV melts; conditions: sodium 0.088 M
Procedure, shortened: as §1

GGCGACGAAAGTCAGCC ((((((....))).)))
folding enthalpy [1]: -28.1 kcal/mol
Tm [2]: 65.6 °C

GAATTGACGAAAGTCTTC (((..(((....))))))
folding enthalpy [1]: -11.6 kcal/mol
Tm [2]: 29.6 °C

GTCACCGAAAGGTACGAC ((((((....)))..)))
folding enthalpy [1]: -18 kcal/mol
Tm [2]: 41.2 °C

GATCATCCGAATGATC ((((((....))))))
folding enthalpy [1]: -30.3 kcal/mol
Tm [2]: 47.2 °C

GCTGGGGGAAACTCCGGC ((.((.(....).)).))
folding enthalpy [1]: -31.1 kcal/mol
Tm [2]: 47.1 °C

CGATCGGAAACGACGTCG ((((((....)))..)))
folding enthalpy [1]: -18.6 kcal/mol
Tm [2]: 40.8 °C

GAGGATGGAAACGTCCTC (((((.(....).)))))
folding enthalpy [1]: -34.9 kcal/mol
Tm [2]: 49.6 °C

GCGTGGCGAAAGCGGCGC (((..((....))..)))
folding enthalpy [1]: -40.4 kcal/mol
Tm [2]: 67.7 °C

GGGTTCGAAAGAAGGCCC ((((((....)))..)))
folding enthalpy [1]: -20.7 kcal/mol
Tm [2]: 35.6 °C

GGTCGCGAAAGCGTTACC ((((((....)))..)))
folding enthalpy [1]: -14.6 kcal/mol
Tm [2]: 41.4 °C

GTCCCCCGAAAGGGGAC (((.(((....))))))
folding enthalpy [1]: -19.9 kcal/mol
Tm [2]: 67.2 °C

GGGGCGTCGAAAGACCCC (((..(((....))))))
folding enthalpy [1]: -16.9 kcal/mol
Tm [2]: 57.3 °C

GATCGAATAGTCGATC ((((((....))))))
folding enthalpy [1]: -34.8 kcal/mol
Tm [2]: 48.8 °C

GCTAAGCGAAAGCAAAGC (((..((....))..)))
folding enthalpy [1]: -17.5 kcal/mol
Tm [2]: 40.8 °C

GCAAAGCGAAAGCACTGC (((..((....))..)))
folding enthalpy [1]: -13.7 kcal/mol
Tm [2]: 37.7 °C

GTCATGGCGAAAGCCGAC (((..(((....))))))
folding enthalpy [1]: -13.4 kcal/mol
Tm [2]: 42.6 °C

GATCTAAGTTTAGATC ((((((....))))))
folding enthalpy [1]: -30 kcal/mol
Tm [2]: 41.9 °C

GTCCACGGAAACACGGAC ((((..(....)..))))
folding enthalpy [1]: -18.4 kcal/mol
Tm [2]: 37.2 °C

GTGCGCGAAAGCGTTCAC ((((((....)))..)))
folding enthalpy [1]: -11.3 kcal/mol
Tm [2]: 39.9 °C

GTTTTAGGAAACTAAAAC (((((((....)))))))
folding enthalpy [1]: -41.9 kcal/mol
Tm [2]: 48.4 °C

GTCTGAGGAAACCCAGAC (((((.(....).)))))
folding enthalpy [1]: -31.8 kcal/mol
Tm [2]: 45.9 °C

GGGCGTGGAAACACGCTC (.(((((....))))).)
folding enthalpy [1]: -14.5 kcal/mol
Tm [2]: 62.4 °C

GGCAGCCCGAAAGGGGCC (((..(((....))))))
folding enthalpy [1]: -13.3 kcal/mol
Tm [2]: 50.7 °C

GCACCGCGAAAGCCGTGC ((((.((....)).))))
folding enthalpy [1]: -31.1 kcal/mol
Tm [2]: 62.2 °C

GCTTAGCCGAAAGGCAGC (((..(((....))))))
folding enthalpy [1]: -16.4 kcal/mol
Tm [2]: 45.5 °C

GCTGCCGAAAGGCTTAGC ((((((....)))..)))
folding enthalpy [1]: -16.1 kcal/mol
Tm [2]: 45.2 °C

GCCGGGCGAAAGCGCCGC ((.(.((....)).).))
folding enthalpy [1]: -11.5 kcal/mol
Tm [2]: 48.7 °C

GGACACGGAAACATGTCC (((((.(....).)))))
folding enthalpy [1]: -33 kcal/mol
Tm [2]: 44 °C

GCAAGCGGAAACGCTCGC ((.((((....)))).))
folding enthalpy [1]: -22.6 kcal/mol
Tm [2]: 52.7 °C

GATCGAAGCATCGATC ((((((....))))))
folding enthalpy [1]: -35.8 kcal/mol
Tm [2]: 51.2 °C

GATCACTTACGTGATC ((((((....))))))
folding enthalpy [1]: -38.1 kcal/mol
Tm [2]: 57.4 °C

GGTAGCGAAAGCTACACC ((((((....)))..)))
folding enthalpy [1]: -9.32 kcal/mol
Tm [2]: 50.5 °C

GCAGCGCGAAAGCTCGGC ((.(.((....)).).))
folding enthalpy [1]: -20.9 kcal/mol
Tm [2]: 42.9 °C

GCTGCGCGAAAGCGTCGC ((..(((....)))..))
folding enthalpy [1]: -15.2 kcal/mol
Tm [2]: 51.4 °C

GTCGAGGGAAACCTCGGC (.(((((....))))).)
folding enthalpy [1]: -35.8 kcal/mol
Tm [2]: 57.3 °C

GATCTCTTGCGAGATC ((((((....))))))
folding enthalpy [1]: -42.4 kcal/mol
Tm [2]: 51.9 °C

GCAGGGCGAAAGCTATGC (((..((....))..)))
folding enthalpy [1]: -20.4 kcal/mol
Tm [2]: 54.1 °C

GTTGATGGAAACATTGAC ((..(((....)))..))
folding enthalpy [1]: -13.7 kcal/mol
Tm [2]: 29.5 °C

GCGTAGATACGC ((((....))))
folding enthalpy [1]: -19.8 kcal/mol
Tm [2]: 52.9 °C

TGCTTGAAAAAGCA (((((....)))))
folding enthalpy [1]: -8.9 kcal/mol
Tm [2]: 47.9 °C

GTTGAAGGAAACCTCAAC (((((.(....).)))))
folding enthalpy [1]: -31 kcal/mol
Tm [2]: 36 °C

GATCTGGGTACAGATC ((((((....))))))
folding enthalpy [1]: -38.7 kcal/mol
Tm [2]: 57.7 °C

GAGTCCGAAAGGATACTC ((((((....)))..)))
folding enthalpy [1]: -17.9 kcal/mol
Tm [2]: 38.6 °C

GGTTGGGCGAAAGCCACC (((..(((....))))))
folding enthalpy [1]: -12.7 kcal/mol
Tm [2]: 39.8 °C

GGGCTCCGAAAGGAACCC (((.(((....))).)))
folding enthalpy [1]: -44.1 kcal/mol
Tm [2]: 56.5 °C

GTAGTCGAAAGACTATAC ((((((....)))..)))
folding enthalpy [1]: -13.2 kcal/mol
Tm [2]: 42 °C

Source: the array DNA melting data of Ke et al. (doi:10.1101/2024.01.08.574731)
